Columns and labels:
Format in all cases: functional
Aspergillus niger [1] = assay: Antifungal activity against Aspergillus niger NCIM 596 at 100 ug/disk after 48 hrs by agar disk diffusion method; settings: NCIM 596, 48 h, read-out: IZ
How it was run: (§1)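 Fungal disc diffusion on nutrient agar plates pre-inoculated with each fungus. 6 mm sterile paper discs carried the compound in DMSO at the stated amount per disc. Plates were held at 37 °C, and inhibition-zone diameter was measured after 48 h. Values are the mean of three independent triplicate readings.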

Proteus vulgaris [2] = assay: Antibacterial activity against Proteus vulgaris NCIM 2027 at 100 ug/disk after 24 hrs by agar disk diffusion method; settings: NCIM 2027, 24 h, read-out: IZ
How it was run: (§2)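 Agar disc diffusion on nutrient agar plates pre-inoculated with each bacterium. Sterile 6 mm filter-paper discs were moistened with compound in DMSO at the stated per-disc amount. Plates were incubated at 37 °C, and the growth-inhibition zone diameter was read after 24 h. Each determination was run in triplicate, and the mean of three independent readings is reported.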

[3] = Antioxidant activity assessed as nitric oxide production at 100 uM after 120 mins by Griess reagent method
How it was run: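 Nitric oxide assay with Griess read-out. At intervals, 0.5 ml of incubation solution was mixed with 0.5 ml Griess reagent (1% sulfanilamide, 0.1% N-naphthylethylenediamine dihydrochloride, 2% o-phosphoric acid in water). The control received an equal amount of solvent and was handled identically.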

Klebsiella pneumoniae [4] = assay: Antibacterial activity against Klebsiella pneumoniae NCIM 2957 at 200 ug/disk after 24 hrs by agar disk diffusion method; settings: NCIM 2957, 24 h, read-out: IZ; how it was run: as §2
Aspergillus niger [5] = assay: Antifungal activity against Aspergillus niger NCIM 596 at 200 ug/disk after 48 hrs by agar disk diffusion method; settings: NCIM 596, 48 h, read-out: IZ; how it was run: as §1
Staphylococcus aureus [6] = assay: Antibacterial activity against Staphylococcus aureus NCIM 5021 at 100 ug/disk after 24 hrs by agar disk diffusion method; settings: NCIM 5021, 24 h, read-out: IZ; how it was run: as §2
Staphylococcus aureus [7] = assay: Antibacterial activity against Staphylococcus aureus NCIM 5021 at 200 ug/disk after 24 hrs by agar disk diffusion method; settings: NCIM 5021, 24 h, read-out: IZ; how it was run: as §2
Klebsiella pneumoniae [8] = assay: Antibacterial activity against Klebsiella pneumoniae NCIM 2957 at 100 ug/disk after 24 hrs by agar disk diffusion method; settings: NCIM 2957, 24 h, read-out: IZ; how it was run: as §2
Bacillus subtilis [9] = assay: Antibacterial activity against Bacillus subtilis NCIM 2063 at 200 ug/disk after 24 hrs by agar disk diffusion method; settings: NCIM 2063, 24 h, read-out: IZ; how it was run: as §2
Fusarium solani [10] = assay: Antifungal activity against Fusarium solani NCIM 1330 at 200 ug/disk after 48 hrs by agar disk diffusion method; settings: NCIM 1330, 48 h, read-out: IZ; how it was run: as §1
Curvularia lunata [11] = assay: Antifungal activity against Curvularia lunata NCIM 716 at 200 ug/disk after 48 hrs by agar disk diffusion method; settings: NCIM 716, 48 h, read-out: IZ; how it was run: as §1
Bacillus subtilis [12] = assay: Antibacterial activity against Bacillus subtilis NCIM 2063 at 100 ug/disk after 24 hrs by agar disk diffusion method; settings: NCIM 2063, 24 h, read-out: IZ; how it was run: as §2
Curvularia lunata [13] = assay: Antifungal activity against Curvularia lunata NCIM 716 at 100 ug/disk after 48 hrs by agar disk diffusion method; settings: NCIM 716, 48 h, read-out: IZ; how it was run: as §1
Proteus vulgaris [14] = assay: Antibacterial activity against Proteus vulgaris NCIM 2027 at 200 ug/disk after 24 hrs by agar disk diffusion method; settings: NCIM 2027, 24 h, read-out: IZ; how it was run: as §2
[15] = tested on: Radical scavenging activity; assay: Antioxidant activity assessed as DPPH free radical scavenging activity at 100 uM after 20 mins
How it was run: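 DPPH scavenging: compound solutions were added to DPPH in dioxane/ethanol and kept at ambient temperature for 20 min. Absorbance was read at 517 nm. The test–control difference was expressed as percent DPPH radical scavenging.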

Fusarium solani [16] = assay: Antifungal activity against Fusarium solani NCIM 1330 at 100 ug/disk after 48 hrs by agar disk diffusion method; settings: NCIM 1330, 48 h, read-out: IZ; how it was run: as §1

Row | SMILES | zone of inhibition at 100 µg/disc (Aspergillus niger [1]) | zone of inhibition at 100 µg/disc (Proteus vulgaris [2]) | inhibition [3] | zone of inhibition at 200 µg/disc (Klebsiella pneumoniae [4]) | zone of inhibition at 200 µg/disc (Aspergillus niger [5]) | zone of inhibition at 100 µg/disc (Staphylococcus aureus [6]) | zone of inhibition at 200 µg/disc (Staphylococcus aureus [7]) | zone of inhibition at 100 µg/disc (Klebsiella pneumoniae [8]) | zone of inhibition at 200 µg/disc (Bacillus subtilis [9]) | zone of inhibition at 200 µg/disc (Fusarium solani [10]) | zone of inhibition at 200 µg/disc (Curvularia lunata [11]) | zone of inhibition at 100 µg/disc (Bacillus subtilis [12]) | zone of inhibition at 100 µg/disc (Curvularia lunata [13]) | zone of inhibition at 200 µg/disc (Proteus vulgaris [14]) | inhibition [15] | zone of inhibition at 100 µg/disc (Fusarium solani [16])
1 | NC1=NC(=O)N=C(N)C1C(CS(=O)(=O)c1ccc(Cl)cc1)S(=O)(=O)c1ccc(Cl)cc1 (stereo unspecified) | 16 mm | 17 mm | 35.9% | 20 mm | 19 mm | 22 mm | 24 mm | 18 mm | 25 mm | 20 mm | 23 mm | 23 mm | 19 mm | 19 mm | 35.8% | 17 mm
2 | NC1=NC(=S)N=C(N)C1C(CC(=O)c1ccc(Cl)cc1)C(=O)c1ccc(Cl)cc1 (stereo unspecified) | 15 mm | 20 mm | 43.4% | 22 mm | 20 mm | 25 mm | 26 mm | 19 mm | 25 mm | 22 mm | 21 mm | 23 mm | 17 mm | 22 mm | 41.6% | 19 mm
3 | N=C1ON=C(N)C1C(CC(=O)c1ccccc1)C(=O)c1ccccc1 (stereo unspecified) | 27 mm | 21 mm | 43.5% | 25 mm | 29 mm | 23 mm | 26 mm | 23 mm | 27 mm | 31 mm | 32 mm | 24 mm | 30 mm | 24 mm | 42.3% | 30 mm
4 | CN1C(=N)C(C(CC(=O)c2ccc(Cl)cc2)C(=O)c2ccc(Cl)cc2)C(=N)N(C)C1=O (stereo unspecified) | 11 mm | 9 mm | 28.2% | 10 mm | 13 mm | 12 mm | 14 mm | 9 mm | 13 mm | 16 mm | 15 mm | 11 mm | 13 mm | 11 mm | 29.9% | 14 mm
5 | NC1=NC(=S)N=C(N)C1C(CS(=O)(=O)c1ccccc1)S(=O)(=O)c1ccccc1 (stereo unspecified) | 16 mm | 19 mm | 45.8% | 23 mm | 19 mm | 22 mm | 25 mm | 21 mm | 26 mm | 20 mm | 22 mm | 23 mm | 19 mm | 21 mm | 46.9% | 18 mm
6 | NC1=NN=C(N)C1C(CC(=O)c1ccccc1)C(=O)c1ccccc1 (stereo unspecified) | 29 mm | 23 mm | 71.7% | 29 mm | 30 mm | 27 mm | 30 mm | 27 mm | 31 mm | 33 mm | 32 mm | 29 mm | 30 mm | 26 mm | 73.7% | 31 mm
